≈ marks a conversion by molar mass, not a printed value.
What was measured:
[1] = tested on: Human immunodeficiency virus 1; assay: Protease inhibitory activity against HIV-1 r13025 mutant strain was determined; assay type: functional, organism-based
[2] = tested on: Caco-2; assay: In vitro increase in apparent permeability from apical to basolateral was determined in Caco-2 (human colon carcinoma) cells; assay type: functional, cell-based
Method in brief: (§1)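 Caco-2 monolayer apparent permeability measured apical-to-basolateral and basolateral-to-apical; reported as Papp in cm/s (×10⁶).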

[3] = tested on: Human immunodeficiency virus 1; assay: Protease inhibitory activity against HIV-1 r13363 mutant strain was determined; assay type: functional, organism-based
[4] = In vitro solubility at was determined; pH=7; assay type: ADME
Method in brief: (§2)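 Aqueous solubility measured at pH 5 and pH 7, expressed in […].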

[5] = organism: Rattus norvegicus; assay: In vitro metabolic stability value after 30 min of incubation with liver microsomes of rat was determined; assay type: functional; settings: Microsome
Method in brief: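 Compound at 10 µM incubated at 37 °C with dog, human or rat liver microsomes. Residual parent compound quantified directly by LC-MS. Value is percent parent remaining after 30 min.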

[6] = tested on: Human immunodeficiency virus 1; assay: Protease inhibitory activity against wild type HIV-1 IIIB was determined; assay type: functional, organism-based
[7] = In vitro solubility at was determined; pH=5; assay type: ADME; method in brief: as §2
[8] = tested on: Human immunodeficiency virus 1; assay: Protease inhibitory activity against HIV-1 r13034 mutant strain was determined; assay type: functional, organism-based
[9] = tested on: Caco-2; assay: In vitro increase in apparent permeability from basolateral to apical was determined in Caco-2 (human colon carcinoma) cells; assay type: functional, cell-based; method in brief: as §1
[10] = tested on: Human immunodeficiency virus 1; assay: Toxicity value against wild type HIV-1 IIIB was determined; assay type: functional
Method in brief: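 MT4 cells (150 000 cells/mL) mock-infected, run in parallel with HIV-infected cultures over an identical compound concentration range. Incubated 3 days at 37 °C, 5% CO₂. Reduced expression of the […] GFP reporter serves as the toxicity marker.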

[11] = tested on: Human immunodeficiency virus 1; assay: Protease inhibitory activity against HIV-1 GSS004421 mutant strain was determined; assay type: functional, organism-based
[12] = In vivo half life value in dog was determined at a dosage of 20 mg/kg; assay type: ADME, organism-based, Canis lupus familiaris; design: dose 20 mg/kg
Method in brief: (§3)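 Oral dosing in dog at 20 mg/kg, coadministered with ritonavir. Compound given as a solution in PEG400 or in 40% w/v hydroxypropyl-β-cyclodextrin with 2% citric acid. Plasma Cmax, Tmax, t1/2 and AUC determined.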

[13] = In vivo area under the concentration time curve value in dog was determined at a dosage of 20 mg/kg; assay type: ADME, organism-based, Canis lupus familiaris; design: dose 20 mg/kg; method in brief: as §3
[14] = In vivo time to reach maximum plasma concentration value in dog was determined at a dosage of 20 mg/kg; assay type: ADME, organism-based, Canis lupus familiaris; design: dose 20 mg/kg; method in brief: as §3
[15] = Maximum plasma concentration value in dog was determined at a dosage of 20 mg/kg; assay type: ADME, organism-based, Canis lupus familiaris; design: dose 20 mg/kg; method in brief: as §3
[16] = target: Human immunodeficiency virus type 1 protease (Human immunodeficiency virus 1, UniProt Q72874); assay: Binding affinity against HIV-1 protease
Method in brief: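 Isothermal titration calorimetry by displacement: the protease was pre-titrated with acetylpepstatin (300 µM) as the weaker binder, then the inhibitor (125 or 200 µM in the syringe) was injected to saturation into protease (9–21 µM). Buffer was 10 mM sodium acetate pH 5.0, 2% DMSO, 2 mM TCEP. Heats of dilution were subtracted, and each run was done at least twice.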

[17] = In vivo time to reach maximum plasma concentration value in wistar rat was determined at a dosage of 20 mg/kg; assay type: ADME, organism-based; design: dose 20 mg/kg
Method in brief: (§4)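 Wistar rats, single-dose study at 20 mg/kg, compound formulated in PEG400. Plasma Cmax, Tmax, t1/2 and AUC determined.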

[18] = In vivo area under the concentration time curve value in wistar rat was determined at a dosage of 20 mg/kg; assay type: ADME, organism-based; design: dose 20 mg/kg; method in brief: as §4
[19] = Maximum plasma concentration value in wistar rat was determined at a dosage of 20 mg/kg; assay type: ADME, organism-based; design: dose 20 mg/kg; method in brief: as §4
[20] = In vivo half life value in wistar rat was determined at a dosage of 20 mg/kg; assay type: ADME, organism-based; design: dose 20 mg/kg; method in brief: as §4

SMILES | pEC50 [1] | Papp [2] [×10⁻⁶ cm/s] | pEC50 [3] | solubility [4] [µg/mL] | Metabolic stability [5] [%] | EC50 [6] [nM] | solubility [7] [µg/mL] | pEC50 [8] | Papp [9] [×10⁻⁶ cm/s] | pCC50 [10] | pEC50 [11] | half-life [12] [h] | AUC [13] [ng·h/mL] | Tmax [14] [h] | Cmax [15] [ng/mL] | Kd [16] [nM] | Tmax [17] [h] | AUC [18] [ng·h/mL] | Cmax [19] [ng/mL] | half-life [20] [h]
CC(C)CN(C[C@@H](O)[C@H](Cc1ccccc1)NC(=O)O[C@H]1CO[C@H]2OCC[C@H]21)S(=O)(=O)c1ccc2nc(N)sc2c1 | 8.51 | 9.9 | 7.9 | < 10 | 77 | 9.12 | < 10 | 8.42 | 27.3 | 4.77 | 8.59 | – | – | – | – | – | – | – | – | –
CC(C)CN(C[C@@H](O)[C@H](Cc1ccccc1)NC(=O)O[C@H]1CO[C@H]2OCC[C@H]21)S(=O)(=O)c1ccc2nc(NCCN(C)C)sc2c1 | 7.84 | 6.1 | 7.67 | 40 (≈ 59.2 µM) | 19 | 11.2 | 410 (≈ 607 µM) | 8.09 | 26.6 | < 4.49 | 7.9 | – | – | – | – | – | – | – | – | –
CNc1nc2ccc(S(=O)(=O)N(CC(C)C)C[C@@H](O)[C@H](Cc3ccccc3)NC(=O)O[C@H]3CO[C@H]4OCC[C@H]43)cc2s1 | 8.81 | 19.3 | 7.81 | < 10 | 72 | 0.912 | < 10 | 8.81 | 14.2 | < 4.49 | 8.59 | – | – | – | – | – | – | – | – | –
CC(C)CN(C[C@@H](O)[C@H](Cc1ccccc1)NC(=O)O[C@H]1CO[C@H]2OCC[C@H]21)S(=O)(=O)c1ccc2nc(NCCN3CCCC3)sc2c1 | 7.88 | 3.5 | 7.49 | < 10 | 56 | 11 | 90 (≈ 128 µM) | 7.91 | 21.7 | < 4.49 | 7.86 | 1.66 | 6050 | 0.5 | 1970 | 0.0637 | – | – | – | –
CNc1nc2ccc(S(=O)(=O)N(CC(C)C)C[C@@H](O)[C@H](Cc3ccccc3)NC(=O)O[C@H]3CO[C@H]4OCC[C@H]43)cc2o1 | 8.13 | 17.6 | 7.5 | < 10 | 70 | 2 | 10 (≈ 16.6 µM) | 8.61 | 24 | < 4.49 | 8.07 | 0.9 | 2030 | 2 | 986 | 0.9 | 1.4 | 1200 | 927 | –
CC(C)CN(C[C@@H](O)[C@H](Cc1ccccc1)NC(=O)O[C@H]1CO[C@H]2OCC[C@H]21)S(=O)(=O)c1ccc2ncsc2c1 | 7.83 | – | 6.57 | – | – | 1.1 | – | 8.11 | – | < 4.49 | 7.78 | – | – | – | – | – | – | – | – | –
CC(C)CN(C[C@@H](O)[C@H](Cc1ccccc1)NC(=O)O[C@H]1CO[C@H]2OCC[C@H]21)S(=O)(=O)c1ccc2nc(N)oc2c1 | 8.21 | 3.8 | 7.6 | – | 90 | 11.7 | – | 8.19 | 23.8 | < 4.49 | 8.06 | – | – | – | – | – | 1 | 448 | 260 | 1.6
CC(C)c1nc(CN(C)C(=O)N[C@H](C(=O)N[C@@H](Cc2ccccc2)C[C@H](O)[C@H](Cc2ccccc2)NC(=O)OCc2cncs2)C(C)C)cs1 [RITONAVIR] | 5.99 | – | 4.89 | – | – | 64.6 | – | 5.3 | – | 4.53 | 4.97 | – | – | – | – | – | – | – | – | –
Cc1c(O)cccc1C(=O)N[C@@H](CSc1ccccc1)[C@H](O)CN1C[C@H]2CCCC[C@H]2C[C@H]1C(=O)NC(C)(C)C | 5.31 | – | 5.82 | – | – | 70.8 | – | 5.9 | – | 4.75 | 6.28 | – | – | – | – | – | – | – | – | –
CC(C)CN(C[C@@H](O)[C@H](Cc1ccccc1)NC(=O)O[C@H]1CO[C@H]2OCC[C@H]21)S(=O)(=O)c1ccc2nc(NCCCN(C)C)sc2c1 | 7.69 | – | 7.53 | – | – | 57.5 | – | 8.17 | – | 4.73 | 7.72 | – | – | – | – | – | – | – | – | –
CC(C)CN(C[C@@H](O)[C@H](Cc1ccccc1)NC(=O)O[C@H]1CO[C@H]2OCC[C@H]21)S(=O)(=O)c1ccc2nc(N(C)C)oc2c1 | 6.66 | – | 5.38 | – | – | 4.17 | – | 6.92 | – | < 4.49 | 6.58 | – | – | – | – | – | – | – | – | –
CC(C)CN(C[C@@H](O)[C@H](Cc1ccccc1)NC(=O)O[C@H]1CO[C@H]2OCC[C@H]21)S(=O)(=O)c1ccc2nc(N(C)CCCN(C)C)sc2c1 | 6.95 | 2 | 6.08 | 1180 (≈ 1680 µM) | 47 | 14.8 | 1640 (≈ 2330 µM) | 7.32 | 8.5 | 4.68 | 6.71 | 2.9 | 6590 | 1 | 1680 | – | – | – | – | –
CC(C)CN(C[C@@H](O)[C@H](Cc1ccccc1)NC(=O)O[C@H]1CO[C@H]2OCC[C@H]21)S(=O)(=O)c1ccc2nc(N(C)CCCN3CCCC3)oc2c1 | 6.63 | – | 5.22 | – | – | 69.2 | – | 6.34 | – | < 4.49 | 6.22 | – | – | – | – | – | – | – | – | –
CC(C)CN(C[C@@H](O)[C@H](Cc1ccccc1)NC(=O)O[C@H]1CO[C@H]2OCC[C@H]21)S(=O)(=O)c1ccc2nc(NCCN(C)C)oc2c1 | 6.87 | – | 6.7 | – | – | 81.3 | – | 7.61 | – | < 4.49 | 6.81 | – | – | – | – | – | – | – | – | –
CC(C)(C)NC(=O)[C@@H]1C[C@@H]2CCCC[C@@H]2CN1C[C@@H](O)[C@H](Cc1ccccc1)NC(=O)[C@H](CC(N)=O)NC(=O)c1ccc2ccccc2n1 | 6.83 | – | 7.54 | – | – | 26.3 | – | 5.91 | – | 4.68 | 6.3 | – | – | – | – | – | – | – | – | –
Cc1cccc(C)c1OCC(=O)N[C@@H](Cc1ccccc1)[C@@H](O)C[C@H](Cc1ccccc1)NC(=O)[C@H](C(C)C)N1CCCNC1=O [LOPINAVIR] | 7.84 | – | 6.28 | – | – | 9.77 | – | 6.59 | – | 4.95 | 6.02 | – | – | – | – | – | – | – | – | –
